Published values of several laboratories.
Protocols differ between the studies behind these lines.
Medium: plasma

Compound | test system | conditions | Tmax [h]
CNC(=O)n1ccc2cc(Oc3ccnc(NC(=O)c4ccc(C5CCN(CCO)CC5)cc4)c3)c(OCCOC)cc21 | human | oral, 35 mg, single dose, fasted, healthy volunteers | 3
Cn1cc(Nc2nc(N)nc(-c3cccc(-n4ccc5cc(C6CC6)cc(F)c5c4=O)c3CO)n2)cn1 | human | oral, 300 mg, single dose, fasted, healthy volunteers | 2
COc1ccc([C@@H](O)c2cc(-c3ncnc4cc(N5CCOCC5)ccc34)c(F)cc2Cl)nn1 | human | oral, 400 mg, single dose, patients | 1.08
NS(=O)(=O)OC[C@@H]1C[C@@H](n2ccc3c(N[C@H]4CCc5ccccc54)ncnc32)C[C@@H]1O | human | intravenous, 15 mg/m², patients | 1.13
CN1CC[C@@H](c2c(O)cc(O)c3c(=O)cc(-c4ccc(C(F)(F)F)cc4Cl)oc23)[C@@H]1CO | human | oral, 50 mg, patients | 4.1
CC(C)n1c(Nc2cccnc2)nc2cnc(Nc3ccc(N4CCN(C)CC4)cc3)nc21 | male human | oral, 150 mg, single dose, healthy volunteers | 1.5
Cl.[2H]C([2H])([2H])CC(=O)c1cnc(NC(=O)C2CC2)cc1Nc1cccc(-c2ncn(C([2H])([2H])[2H])n2)c1OC | human | oral, 20 mg, multiple doses, once daily, fasted | 2.1
Cc1ccc(C(=O)Nc2ccc(CN3CCN(C)CC3)c(C(F)(F)F)c2)cc1C#Cc1cnc2[nH]ncc2c1 | human | oral, 40 mg, healthy volunteers | 8
C[C@H](O)C(=O)C1=Nc2c(nc(N)[nH]c2=O)NC1 | human | oral, 20 mg/kg, single dose, healthy volunteers | 4
